# Laboratory results as given in PMC5014782 (Diabetes Therapy, 2016).
# Entries after “also recorded” stand apart in the source; their conditions may differ. Where two headings read alike, the source gives them in different places. Marks after values point to notes of the source that are not given here.
# Key:
# [1] = test system: patients with type 2 diabetes mellitus; test: Exposure–response analysis for efficacy; format: in vivo, human; settings: for Target of the maximal response for FPG and HbA1c obtained: after 24 weeks
# Outline: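 NONMEM population PK/PD turnover model fitted to 25,361 FPG and 22,012 HbA1c values from 4065 patients, placebo arms included, in three Phase II and four Phase III trials of ≥12 weeks. AUCss drives FPG elimination through a non-linear Emax term, and FPG changes drive HbA1c production. Steady-state baseline assumed. Covariates on Gmax include eGFR and baseline FPG. Precision checked by bootstrap.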
# [2] = Population pharmacokinetic analysis; format: in vivo, human
# Outline: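 NONMEM 7.2 two-compartment model with lagged first-order absorption (lag fixed at 0.5 h) and first-order elimination. Fitted to 12,503 plasma concentrations from 2761 patients given oral doses of 1–100 mg once daily in ten Phase I–III studies; placebo excluded and first-hour samples dropped. eGFR by the MDRD formula, with a reference patient at eGFR 100 mL/min/1.73 m2. Bootstrap precision check.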
# [3] = test system: patients with type 2 diabetes mellitus; settings: cited from earlier work; for Placebo-corrected reduction in HbA1c / Reduction in FPG: Phase III
# [4] = Japanese patients with T2DM and renal impairment; subjects with renal impairment; cited from earlier work
# [5] = test system: patients with type 2 diabetes mellitus; test: Exposure–response analysis for safety/tolerability; format: in vivo, human; settings: empagliflozin therapy compared with placebo-treated patients; OR (95% CI)
# Outline: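 Logistic regression (R glm, binomial, logit link) of dichotomous patient-level adverse-event endpoints, each counted as any event during study. Endpoints: confirmed hypoglycemia (plasma glucose <3.9 mM and/or assistance required), and UTI, genital infection and volume depletion defined by 73, 89 and 8 preferred terms. Covariates enter additively with steady-state AUC relative to reference. Odds ratios computed for empagliflozin treatment.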
# [6] = test system: patients with type 2 diabetes mellitus; format: in vivo, human; settings: 24 weeks, median (2.5th, 97.5th percentile)
# [7] = eGFR 15 mL/min/1.73 m^2 vs reference patient with eGFR 100 mL/min/1.73 m^2
compound,measurement,setting,value
OC[C@H]1O[C@@H](c2ccc(Cl)c(Cc3ccc(O[C@H]4CCOC4)cc3)c2)[C@H](O)[C@@H](O)[C@@H]1O [empagliflozin],Target of the maximal response for FPG and HbA1c obtained,[1]; once daily dose of approximately 10 mg,80%
same,Target of the maximal response for FPG and HbA1c obtained,[1]; once daily dose of approximately 25 mg,90%
same,Efficacy (effect on FPG) maintained in renal impairment,[1]; eGFR as low as 30 mL/min/1.73 m^2,nearly half the maximal effect
same,Once daily dose whose median exposure corresponds to AUC50,[1]; once daily dose,around 3 mg
same,Increase in typical AUCss,[2]; [7],88.1%
same,Reduction in CL/F,[2]; [7],46.8%
same,Increase in typical AUCss,[2]; eGFR 30 mL/min/1.73 m^2 vs reference patient with eGFR 100 mL/min/1.73 m^2,49.2%
same,Increase in typical AUCss,[2]; eGFR 60 mL/min/1.73 m^2 vs reference patient with eGFR 100 mL/min/1.73 m^2,18.5%
same,Increase in mean AUCss,[2]; eGFR ≥60 mL/min/1.73 m^2 vs reference eGFR 100 mL/min/1.73 m^2,≤ 20%
same,Vd/F,"[2]; human, plasma, oral",3.14 L
same,Increase in exposure (AUCss) in renal impairment,[2]; patients with (severe) renal impairment,less than twofold increase in exposure; also recorded: increased less than twofold; also recorded: increase in exposure less than twofold
same,first-order ka,[2]; typical value given the reference covariates,0.196 L/h
same,Placebo-corrected reduction in HbA1c,"[3]; add-on therapy, 10 mg",−0.4% to −0.7%
same,Reduction in FPG,"[3]; add-on therapy, 10 mg",−0.9 to −1.5 mM
same,Placebo-corrected reduction in HbA1c,"[3]; add-on therapy, 25 mg",−0.5% to −0.7%
same,Reduction in FPG,"[3]; add-on therapy, 25 mg",−1.2 to −1.8 mM
same,Placebo-corrected reduction in HbA1c,"[3]; monotherapy, 10 mg",−0.7%
same,Reduction in FPG,"[3]; monotherapy, 10 mg",-1.7 mM
same,Placebo-corrected reduction in HbA1c,"[3]; monotherapy, 25 mg",−0.9%
same,Reduction in FPG,"[3]; monotherapy, 25 mg",-2.0 mM
same,Effect on HbA1c as add-on to existing antidiabetic therapy,[3]; patients with T2DM and stage 2 or 3 CKD,significant reductions in HbA1c
same,Effect on HbA1c,[3]; patients with severe renal impairment (stage 4 CKD),no reduction in HbA1c was observed
same,Increase in exposure for patients with renal impairment,[4],less than twofold
same,OR for UTI,[5],"0.941 (0.687, 1.29)"
same,OR for genital infection,[5],"5.08 (2.77, 9.34)"
same,OR for hypoglycemia,[5],"1.11 (0.811, 1.52)"
same,OR for volume depletion,[5],"1.44 (0.517, 4.01)"
same,"Median change from baseline in glycated hemoglobin, Observed","[6]; 10 mg, eGFR 30–60 mL/min/1.73 m^2 (study 10), five patients","−0.90 (−1.81, 0.12)^a"
same,"Median change from baseline in glycated hemoglobin, Observed","[6]; 10 mg, eGFR 45–60 mL/min/1.73 m^2 (study 10), five patients","−0.90 (−1.81, 0.12)^a"
same,"Median change from baseline in glycated hemoglobin, Observed","[6]; 10 mg, eGFR 60–90 mL/min/1.73 m^2 (study 10)","−0.40 (−1.70, 0.76)"
same,"Median change from baseline in glycated hemoglobin, Observed","[6]; 10 mg, elderly (75–85 years)","−0.65 (−2.44, 0.40)"
same,"Median change from baseline in glycated hemoglobin, Observed","[6]; 25 mg, eGFR 30–45 mL/min/1.73 m^2 (study 10)","−0.30 (−1.83, 1.43)"
same,"Median change from baseline in glycated hemoglobin, Observed","[6]; 25 mg, eGFR 30–60 mL/min/1.73 m^2 (study 10)","−0.40 (−2.00, 1.25)"
same,"Median change from baseline in glycated hemoglobin, Observed","[6]; 25 mg, eGFR 45–60 mL/min/1.73 m^2 (study 10)","−0.40 (−1.97, 0.88)"
same,"Median change from baseline in glycated hemoglobin, Observed","[6]; 25 mg, eGFR 60–90 mL/min/1.73 m^2 (study 10)","−0.70 (−1.64, 0.90)"
same,"Median change from baseline in glycated hemoglobin, Observed","[6]; 25 mg, elderly (75–85 years)","−0.50 (−2.03, 0.60)"
